# Columns and labels:
# Type in all cases: functional
# Felis catus [1] = test: Average food consumed at the dose of 0.063 mg/kg (po) using 10 cats per dose level at 180 min (control day/ test day); 62/219
# Felis catus [2] = test: Average food consumed at the dose of 0.50 mg/kg (po) using 10 cats per dose level at 180 min (control day/ test day); 46/243; settings: dose 0.5 mg/kg
# How it was run: (§1)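 Cats given test compound suspended in 1% methylcellulose, or 1% methylcellulose placebo, by gavage 30 min before a preweighed test meal. Food was offered in surplus for 3 h, and intake was found by reweighing at 30, 60 and 180 min. Ten cats per dose, each dosed no more than once weekly. Test-day intake was compared with the preceding control day by two-tailed paired t test (p < 0.05); values are mean ± SD.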
# Felis catus [3] = test: Average food consumed at the dose of 0.25 mg/kg (po) using 10 cats per dose level at 180 min (control day/ test day); 46/239
# Felis catus [4] = test: Average food consumed at the dose of 0.50 mg/kg (po) using 10 cats per dose level at 30 min (control day/ test day); 51/189; settings: dose 0.5 mg/kg; how it was run: as §1
# Felis catus [5] = test: Average food consumed at the dose of 0.25 mg/kg (po) using 10 cats per dose level at 30 min (control day/ test day); 33/172; how it was run: as §1
# Felis catus [6] = test: Average food consumed at the dose of 0.016 mg/kg (po) using 10 cats per dose level at 60 min (control day/ test day); 16/119
# Felis catus [7] = test: Average food consumed at the dose of 0.063 mg/kg (po) using 10 cats per dose level at 30 min (control day/ test day); 28/137
# Felis catus [8] = test: Average food consumed at the dose of 0.016 mg/kg (po) using 10 cats per dose level at 180 min (control day/ test day); 33/182
# Felis catus [9] = test: Average food consumed at the dose of 0.50 mg/kg (po) using 10 cats per dose level at 60 min (control day/ test day); 44/217; settings: dose 0.5 mg/kg; how it was run: as §1
# Felis catus [10] = test: Average food consumed at the dose of 0.063 mg/kg (po) using 10 cats per dose level at 60 min (control day/ test day); 37/178
# Felis catus [11] = test: Average food consumed at the dose of 0.25 mg/kg (po) using 10 cats per dose level at 60 min (control day/ test day); 40/208; how it was run: as §1
# Felis catus [12] = test: Average food consumed at the dose of 0.016 mg/kg (po) using 10 cats per dose level at 30 min (control day/ test day); 16/91
# Felis catus [13] = test: Average food consumed at the dose of 0.031 mg/kg (po) using 10 cats per dose level at 30 min (control day/ test day); 25/67
# Felis catus [14] = test: Average food consumed at the dose of 0.50 mg/kg (po) using 10 cats per dose level at 60 min (control day/ test day); 23/129; settings: dose 0.5 mg/kg; how it was run: as §1
# Felis catus [15] = test: Average food consumed at the dose of 0.25 mg/kg (po) using 10 cats per dose level at 30 min (control day/ test day); 37/98; how it was run: as §1
# Felis catus [16] = test: Average food consumed at the dose of 0.50 mg/kg (po) using 10 cats per dose level at 30 min (control day/ test day); 24/93; settings: dose 0.5 mg/kg; how it was run: as §1
# Felis catus [17] = test: Average food consumed at the dose of 0.25 mg/kg (po) using 10 cats per dose level at 180 min (control day/ test day); 40/210
# Felis catus [18] = test: Average food consumed at the dose of 0.031 mg/kg (po) using 10 cats per dose level at 180 min (control day/ test day); 34/172
# Felis catus [19] = test: Average food consumed at the dose of 0.25 mg/kg (po) using 10 cats per dose level at 60 min (control day/ test day); 46/128; how it was run: as §1
# Felis catus [20] = test: Average food consumed at the dose of 0.031 mg/kg (po) using 10 cats per dose level at 60 min (control day/ test day); 9/113
# Felis catus [21] = test: Average food consumed at the dose of 0.031 mg/kg (po) using 10 cats per dose level at 30 min (control day/ test day); 18/88
# Felis catus [22] = test: Average food consumed at the dose of 0.031 mg/kg (po) using 10 cats per dose level at 60 min (control day/ test day); 25/105
# Felis catus [23] = test: Average food consumed at the dose of 0.031 mg/kg (po) using 10 cats per dose level at 180 min (control day/ test day); 52/182
# Felis catus [24] = test: Average food consumed at the dose of 0.50 mg/kg (po) using 10 cats per dose level at 180 min (control day/ test day); 35/194; settings: dose 0.5 mg/kg; how it was run: as §1
# Felis catus [25] = test: Average food consumed at the dose of 0.016 mg/kg (po) using 10 cats per dose level at 30 min (control day/ test day); 35/118
# Felis catus [26] = test: Average food consumed at the dose of 0.25 mg/kg (po) using 10 cats per dose level at 30 min (control day/ test day); 34/165; how it was run: as §1
# Felis catus [27] = test: Average food consumed at the dose of 0.063 mg/kg (po) using 10 cats per dose level at 60 min (control day/ test day); 28/130
# Felis catus [28] = test: Average food consumed at the dose of 0.25 mg/kg (po) using 10 cats per dose level at 60 min (control day/ test day); 35/200; how it was run: as §1
# Felis catus [29] = test: Average food consumed at the dose of 0.063 mg/kg (po) using 10 cats per dose level at 30 min (control day/ test day); 14/112
# Felis catus [30] = test: Average food consumed at the dose of 0.25 mg/kg (po) using 10 cats per dose level at 180 min (control day/ test day); 45/231
# Felis catus [31] = test: Average food consumed at the dose of 0.50 mg/kg (po) using 10 cats per dose level at 30 min (control day/ test day); 47/190; settings: dose 0.5 mg/kg; how it was run: as §1
# Felis catus [32] = test: Average food consumed at the dose of 0.016 mg/kg (po) using 10 cats per dose level at 180 min (control day/ test day); 46/193
# Felis catus [33] = test: Average food consumed at the dose of 0.50 mg/kg (po) using 10 cats per dose level at 180 min (control day/ test day); 50/256; settings: dose 0.5 mg/kg; how it was run: as §1
# Felis catus [34] = test: Average food consumed at the dose of 0.50 mg/kg (po) using 10 cats per dose level at 60 min (control day/ test day); 50/221; settings: dose 0.5 mg/kg; how it was run: as §1
# Felis catus [35] = test: Average food consumed at the dose of 0.063 mg/kg (po) using 10 cats per dose level at 180 min (control day/ test day); 59/195
# Felis catus [36] = test: Average food consumed at the dose of 0.016 mg/kg (po) using 10 cats per dose level at 60 min (control day/ test day); 41/160
structure (smiles),measurement,setting,value
CN1CCC(=C2c3ccccc3C=Cn3cccc32)CC1.O=C(O)C(=O)O,Average consumed,Felis catus [1],166 g
same,Average consumed,Felis catus [2],193 g
same,Average consumed,Felis catus [3],183 g
same,Average consumed,Felis catus [4],133 g
same,Average consumed,Felis catus [5],113 g
same,Average consumed,Felis catus [6],69 g
same,Average consumed,Felis catus [7],66 g
same,Average consumed,Felis catus [8],126 g
same,Average consumed,Felis catus [9],148 g
same,Average consumed,Felis catus [10],100 g
same,Average consumed,Felis catus [11],134 g
same,Average consumed,Felis catus [12],43 g
CN1CCC(=C2c3cc(C(=O)O)ccc3C=Cn3cccc32)CC1.Cl,Average consumed,Felis catus [13],55 g
same,Average consumed,Felis catus [14],114 g
same,Average consumed,Felis catus [15],73 g
same,Average consumed,Felis catus [16],78 g
same,Average consumed,Felis catus [17],176 g
same,Average consumed,Felis catus [18],145 g
same,Average consumed,Felis catus [19],112 g
same,Average consumed,Felis catus [20],98 g
same,Average consumed,Felis catus [21],65 g
same,Average consumed,Felis catus [22],84 g
same,Average consumed,Felis catus [23],184 g
same,Average consumed,Felis catus [24],170 g
CN1CCC(=C2c3ccccc3C=Cc3ccccc32)CC1 [CYPROHEPTADINE],Average consumed,Felis catus [25],75 g
same,Average consumed,Felis catus [26],109 g
same,Average consumed,Felis catus [27],80 g
same,Average consumed,Felis catus [28],129 g
same,Average consumed,Felis catus [29],56 g
same,Average consumed,Felis catus [30],179 g
same,Average consumed,Felis catus [31],135 g
same,Average consumed,Felis catus [32],157 g
same,Average consumed,Felis catus [33],194 g
same,Average consumed,Felis catus [34],157 g
same,Average consumed,Felis catus [35],134 g
same,Average consumed,Felis catus [36],108 g

# From ChEMBL document CHEMBL1122018, “Synthesis and orexigenic activity of some 1-methyl-4-piperidylidene-Substituted pyrrolo[2,1-g][3] benzazepine and dibenzocycloheptene derivatives” (1982)
